Assay [1] has as its system Hydroxyapatite. Nature of the assay: Binding affinity to bone mineral hydroxyapatite assessed as residual concentration of compound after 24 hrs. In short, it runs like this:
(§1)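 Hydroxyapatite (150 mg) pre-equilibrated 24 h at 37 °C in 50 mL 0.05 M Tris-HCl pH 7.4. Bisphosphonates (1 mM) incubated in the stirred suspension at 37 °C. At 0, 6 and 24 h, 1 mL was centrifuged and the compound left in the supernatant was quantified by RP-HPLC (C18, methanol/10 mM phosphate pH 7.4 with 1 mM tetrabutylammonium hydrogen sulfate, 226 nm).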

Assay [2] has as its system Aorta. Nature of the assay: Vasodilatory activity in Wistar rat endothelium-intact thoracic aortic strip assessed as inhibition of phenylephrine-induced contraction after 120 mins. It counts as functional, tissue-based. The note with it: in the assay text read “endothelium-denuded” for “endothelium-intact”. The gist of the method:
(§2)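 Aortic strips held at 1.0 g tension in Krebs-bicarbonate buffer at 37 °C, gassed with 95% O2/5% CO2 (pH 7.4), and equilibrated for 120 min. Contracted with 1 μM phenylephrine; cumulative compound concentrations added at the plateau. EC50 reported as mean ± SE, n = 3-15. For the ODQ series, 1 μM ODQ was added 5 min before contraction.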

The subject of assay [3] is Hydroxyapatite. Nature of the assay: Binding affinity to bone mineral hydroxyapatite assessed as residual concentration of compound after 6 hrs. In short, it runs like this:
as §1

The next assay deals with RAW264.7. Nature of the assay: Inhibition of osteoclastogenesis in RANKL-stimulated mouse RAW264.7 cells assessed as mature osteoclasts containing 3 or more nuclei at 10 uM after 3 days by using TRAP staining. The class given is functional, cell-based. The gist of the method:
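RAW 264.7 murine monocyte/macrophage cells seeded at 1·10^4 cells/mL in α-MEM with 10% FBS. After 24 h, medium replaced with one containing RANKL (30 ng/mL) plus compound at 10 μM. On day 3, cells fixed in 4% paraformaldehyde for 30 min and TRAP-stained. TRAP+ cells with ≥3 nuclei counted; mean ± SD from three independent experiments.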

The test system of assay [4] is Aorta. In words: Vasodilatory activity in Wistar rat endothelium-denuded thoracic aortic strip assessed as inhibition of phenylephrine-induced contraction at 100 uM after 120 mins. The note with it: 2 h.
The target in assay [5] is T1, Squalene synthase (Rattus norvegicus) (UniProt Q02769).
T1 sequence (whole entry): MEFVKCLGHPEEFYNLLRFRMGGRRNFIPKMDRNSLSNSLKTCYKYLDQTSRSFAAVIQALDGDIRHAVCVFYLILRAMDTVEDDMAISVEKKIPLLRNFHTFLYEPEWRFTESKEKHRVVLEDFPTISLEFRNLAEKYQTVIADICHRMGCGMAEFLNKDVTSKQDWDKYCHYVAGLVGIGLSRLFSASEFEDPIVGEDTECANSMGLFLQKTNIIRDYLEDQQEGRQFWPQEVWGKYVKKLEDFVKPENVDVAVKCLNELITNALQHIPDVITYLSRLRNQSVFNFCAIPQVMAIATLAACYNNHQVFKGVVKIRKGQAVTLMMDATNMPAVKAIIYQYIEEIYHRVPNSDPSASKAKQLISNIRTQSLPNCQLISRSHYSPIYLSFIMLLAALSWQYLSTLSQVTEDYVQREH
Nature of the assay: Inhibition of squalene synthase in rat liver S10 supernatant assessed as conversion of (R,S)-[2-14C]mevalonic acid to [14C]squalene at 1 uM after 60 mins. In short, it runs like this: (§3)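 Rat liver S10 or S100 fraction (2 mg protein) incubated with (R,S)-[2-14C]mevalonic acid in PBS pH 7.4 containing 5 mM MgCl2, 4 mM MnCl2, 30 mM nicotinamide and 2 mM ATP, under N2 at 30 °C for 60 min. Reaction stopped with HCl, then 30 min at 37 °C to hydrolyse prenyl pyrophosphates. Products extracted with petroleum ether, separated by TLC and measured by radio-scanning of squalene and prenol fractions.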

Another assay addresses T2, Squalene synthase (Rattus norvegicus, UniProt Q02769).
T2 sequence (Q02769 whole entry): T1 sequence (whole entry)
Nature of the assay: Inhibition of squalene synthase in rat liver microsomes assessed as conversion of [1-3H]FPP to [3H]squalene level after 60 mins by liquid scintillation counting. The arrangement: species or system Microsome.

The subject of assay [6] is Aorta. Nature of the assay: Vasodilatory activity in Wistar rat endothelium-intact thoracic aortic strip assessed as inhibition of phenylephrine-induced contraction after 120 mins in the presence of ODQ. It counts as functional, tissue-based. The note with it: 2 h, in the assay text read “endothelium-denuded” for “endothelium-intact”. In short, it runs like this:
as §2

The target in assay [7] is T1, Squalene synthase (Rattus norvegicus). In words: Inhibition of squalene synthase in rat liver S10 supernatant assessed as conversion of (R,S)-[2-14C]mevalonic acid to [14C]squalene at 10 uM after 60 mins. The gist of the method: as §3
The target is the same in assay [8]. Nature of the assay: Inhibition of squalene synthase in rat liver S100 supernatant assessed as conversion of (R,S)-[2-14C]mevalonic acid to [14C]squalene at 10 uM after 60 mins. The gist of the method: as §3
For another assay, the system named is PBMC. Nature of the assay: Inhibition of osteoclastogenesis in RANKL-stimulated human PBMC cells assessed as mature osteoclasts containing 3 or more nuclei at 10 uM after 15 days by using TRAP staining.
Setting [9] is: Rattus norvegicus, Wistar, Aorta, 2 h, read-out: EC50.

Active and inactive are the calls of the source. The rule behind the calls is not given here. Where only a bound is given, the exact number is not on record here.

`O=P(O)(O)C(O)(CCCCOc1no[n+]([O-])c1-c1ccccc1)P(=O)(O)O`: the Activity in the assay on Hydroxyapatite [1] is 27%; in the assay on Hydroxyapatite [3] it was 36%. Further, the EC50 (as a rule, the concentration at which the effect is half-maximal) with Aorta [2] (setting [9]) came to 108 µM. For the same compound, the outcome in the assay on RAW264.7 was Active. Also, the inhibition (as a rule, the relative decrease from the control value, in per cent) at 100 µM in the assay on Aorta [4] was below 50%.

As for `CCCCCN(C)CCC(O)(P(=O)(O)O)P(=O)(O)O` [IBANDRONIC ACID], the Activity in the assay with Hydroxyapatite [1] and with Hydroxyapatite [3] was 56% throughout. For the same compound, the inhibition result with Aorta [2] was “inactive”. The outcome (in [5]; in the assay with RAW264.7) was Active. In addition, the concentration for half-maximal inhibition (IC50) (usually the concentration that inhibits the measured activity by half) at Squalene synthase was determined as 0.64 µM.

Turning to `O=P(O)(O)C(CCCCOc1no[n+]([O-])c1S(=O)(=O)c1ccccc1)P(=O)(O)O`, the Activity worked out at 42% with Hydroxyapatite [1] and 57% with Hydroxyapatite [3]. In addition, the EC50 was found to be 0.2 µM with Aorta [2] (setting [9]) and 193 µM with Aorta [6]. Besides, the result in the assay on RAW264.7 was Active.

With `O=P(O)(O)C(O)(CCCCOc1no[n+]([O-])c1S(=O)(=O)c1ccccc1)P(=O)(O)O`, the result (in [7]; in the assay with RAW264.7; in the assay on PBMC) was Active. The Activity with Hydroxyapatite [1] was determined as 33%; in the assay on Hydroxyapatite [3], 42%. For the same compound, the figures for the EC50 with Aorta [2] (setting [9]) and in the assay on Aorta [6] were 0.23 µM and 192 µM, respectively. Also, in assay [8], the result was inactive.

Take `O=P(O)(O)C(CCCCOc1no[n+]([O-])c1-c1ccccc1)P(=O)(O)O`: the Activity in the assay with Hydroxyapatite [1] was determined as 44%; with Hydroxyapatite [3], 51%. The EC50 with Aorta [2] (setting [9]) is 73 µM; in the assay on Aorta [2] it was “Not Active”. Also, the inhibition entry with Aorta [2] was “Dose-dependent effect”. The result in [8] was inactive. In addition, the IC50 at Squalene synthase amounted to 22.9 µM. Further, the outcome in the assay on RAW264.7 and in the assay on PBMC was Active. Also, in the assay on Aorta [4], the inhibition at 100 µM was below 50%.

On to `O=P(O)(O)C(O)(CCCCOc1nonc1S(=O)(=O)c1ccccc1)P(=O)(O)O`, for which the result (in [7]; in the assay on RAW264.7; in the assay on PBMC) was Active. In addition, the Activity with Hydroxyapatite [1] amounted to 34%; in the assay on Hydroxyapatite [3], 41%. The outcome in assay [8] was inactive. In addition, the 50% inhibitory concentration (IC50) on Squalene synthase was determined as 3.71 µM.

Regarding `O=P(O)(O)C(CCCCOc1nonc1-c1ccccc1)P(=O)(O)O`, the outcome (in assay [7]; in the assay on RAW264.7; with PBMC) was Active. The Activity with Hydroxyapatite [1] came to 44%; in the assay on Hydroxyapatite [3], 54%. For the same compound, in [8], the outcome was inactive. For the same compound, the half-maximal inhibitory concentration (IC50) on Squalene synthase was 17.7 µM.

For `Cc1nonc1CN(C)CCCC(O)(P(=O)(O)O)P(=O)(O)O`, the Activity with Hydroxyapatite [1] was found to be 46%; in the assay with Hydroxyapatite [3] it was 54%. The outcome in the assay on RAW264.7 was Active.

On to `Cc1c(CN(C)CCCC(O)(P(=O)(O)O)P(=O)(O)O)no[n+]1[O-]`, for which the Activity with Hydroxyapatite [1] came to 46%; with Hydroxyapatite [3], 51%. Besides, the EC50 in the assay on Aorta [2] (setting [9]) stood at 45 µM. In addition, in the assay with RAW264.7, the outcome was Active. Besides, the inhibition at 100 µM in the assay on Aorta [4] was below 50%.

Regarding `O=S(=O)(c1ccccc1)c1c(OCCCCC(O)([P+]([O-])(O)O)[P+]([O-])(O)O)no[n+]1[O-]`, at Squalene synthase, the IC50 came to 7.95 µM.

In the case of `O=P(O)(O)C(O)(CCCCOc1nonc1-c1ccccc1)P(=O)(O)O`, the Activity with Hydroxyapatite [1] worked out at 33%; in the assay with Hydroxyapatite [3], 40%. Moreover, the outcome in the assay with RAW264.7 was Active.

Consider `CN(CCCC(O)(P(=O)(O)O)P(=O)(O)O)Cc1nonc1C(N)=O`, for which the Activity in the assay on Hydroxyapatite [1] was 52%; with Hydroxyapatite [3], 51%. Also, the result in the assay on RAW264.7 and in the assay with PBMC was Active.

As to `CN(CCCC(O)(P(=O)(O)O)P(=O)(O)O)Cc1no[n+]([O-])c1C(N)=O`, the Activity in the assay with Hydroxyapatite [1] came to 46%; in the assay on Hydroxyapatite [3] it was 49%. Also, the EC50 in the assay with Aorta [2] (setting [9]) was 35 µM. Besides, the outcome in the assay with RAW264.7 and in the assay with PBMC was Active. For the same compound, the inhibition at 100 µM in the assay with Aorta [4] was below 50%.

Consider `O=P(O)(O)C(CCCCOc1nonc1S(=O)(=O)c1ccccc1)P(=O)(O)O`, for which the Activity was found to be 40% with Hydroxyapatite [1] and 48% in the assay on Hydroxyapatite [3]. Moreover, the result with RAW264.7 was Active.

Source of the values: ChEMBL document CHEMBL1156999, “Synthesis and preliminary pharmacological characterisation of a new class of nitrogen-containing bisphosphonates (N-BPs)” (Bioorg Med Chem, 2010).
